Laboratory results published in ChEMBL document CHEMBL4422612, “Small Molecule Inhibitor that Stabilizes the Autoinhibited Conformation of the Oncogenic Tyrosine Phosphatase SHP2” (J Med Chem, 2019).
Numbering of substitutions follows the chain as printed. Active and inactive are the calls of the source. No cut-off for these calls is given here.

Columns and labels:
[1] = biological target: T1, Tyrosine-protein phosphatase non-receptor type 11 (Homo sapiens) (UniProt Q06124); test: Mixed type inhibition of human wild-type full length SHP2 assessed as substrate [Et] at 10 uM using H-Glu-Phe-pTyr-Ala-Glu-Val-Gly-Arg-Ser-Pro-Pro-Asp-Pro-Ala-Lys as substrate by Lineweaver-Burk plot analysis (reference value: 0.029 uM)
T1 sequence (whole entry): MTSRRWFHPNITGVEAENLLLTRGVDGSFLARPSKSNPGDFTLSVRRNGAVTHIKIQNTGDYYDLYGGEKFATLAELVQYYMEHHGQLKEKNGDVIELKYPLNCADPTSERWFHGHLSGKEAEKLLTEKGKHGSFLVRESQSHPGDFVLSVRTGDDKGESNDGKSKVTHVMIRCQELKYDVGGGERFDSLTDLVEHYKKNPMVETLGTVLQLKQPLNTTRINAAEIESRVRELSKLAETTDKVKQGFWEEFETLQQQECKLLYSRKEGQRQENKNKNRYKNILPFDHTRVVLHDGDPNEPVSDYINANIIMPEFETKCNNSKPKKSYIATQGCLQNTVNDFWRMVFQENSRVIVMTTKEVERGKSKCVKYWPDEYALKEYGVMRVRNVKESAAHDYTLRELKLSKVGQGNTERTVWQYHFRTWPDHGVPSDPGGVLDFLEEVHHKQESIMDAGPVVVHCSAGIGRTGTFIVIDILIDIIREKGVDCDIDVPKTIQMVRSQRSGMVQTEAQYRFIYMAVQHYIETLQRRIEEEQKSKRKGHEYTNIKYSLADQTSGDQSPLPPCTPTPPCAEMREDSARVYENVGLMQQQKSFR

[2] = biological target: T2, Tyrosine-protein phosphatase non-receptor type 11 (Mus musculus) (UniProt P35235); test: Inhibition of SHP2 in mouse Ba/F3 cells assessed as reduction in IL3-stimulated JAK2 phosphorylation pretreated for 4 hrs followed by IL3 stimulation and measured after 5 to 60 mins by Western blot analysis; format: cell-based
T2 sequence (whole entry): T1 sequence (whole entry) with M450V, A550V, K590R
Summary of the method: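 Ba/F3 cells starved overnight in serum- and cytokine-free RPMI1640. Treated with 20 µM compound for 4 h, then IL-3 (2 ng/mL) for the indicated times. RIPA lysates (50 µg) immunoblotted for p-Erk, p-Akt, p-Jak2 and p-Stat5, then reprobed for total proteins. Representative of three experiments.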

[3] = tested on: T3, Tyrosine-protein phosphatase non-receptor type 11 (Mus musculus), P35235 [E76K]; test: Inhibition of PTPN11 E76K mutant in mouse embryonic fibroblasts assessed as inhibition of cell growth at 6 uM after 24 to 72 hrs by cell proliferation-based assay
T3 sequence (whole entry): T1 sequence (whole entry) with E76K, M450V, A550V, K590R
Summary of the method: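 Ptpn11 E76K/+ and Ptpn11 +/+ MEFs treated with 6 µM compound; cell number read by One Solution proliferation assay. Triplicates from one of three experiments.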

[4] = biological target: T1, Tyrosine-protein phosphatase non-receptor type 11 (Homo sapiens); test: Stable inhibition of human wild-type full length SHP2 at 5 to 20 uM using H-Glu-Phe-pTyr-Ala-Glu-Val-Gly-Arg-Ser-ProPro-Asp-Pro-Ala-Lys as substrate followed by 3 times wash out with phosphate buffer by phosphatase assay

- Activity [1]: 0.029 µM
- inhibition [2]: Dose-dependent effect
- growth inhibition (GI) [3]: Active
- inhibition [4]: Active
SMILES: CCOc1cc(O)c(C(=O)/C=C/c2ccc(Cl)cc2Cl)cc1CN1CCC=C(n2c(=O)[nH]c3ccccc32)C1
